Assay results reported in ChEMBL document CHEMBL5674880 (PLoS One, 2018).

Legend:
Format in all cases: functional, cell-based
CAL-27 = assay: Antiproliferative activity against human CAL-27 cells after 10 days; conditions: CAL-27, 240 h
In short: (§1)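 Tested as part of a 240-line cancer cell panel (Eurofins Oncopanel); all lines were mycoplasma-negative and STR-verified. Cells were exposed to a compound concentration series in 2D culture for 10 days. The highest concentration was 10 μM or 25 μM, depending on the inhibitor. Antiproliferative IC50 was derived from the mean of three biological replicates.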

Caov-3 cell line = assay: Antiproliferative activity against human Caov-3 cells after 10 days; conditions: Caov-3, 240 h
In short: (§2)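 10-day 2D proliferation screen of a broad cancer cell panel (about 240 lines, Eurofins Oncopanel). All lines were mycoplasma negative and STR verified. Compounds were dosed up to a top concentration of 10 μM or 25 μM, depending on the inhibitor. Anti-proliferative IC50 values are the average of three biological replicates.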

PANC-1 = assay: Antiproliferative activity against human PANC-1 cells after 10 days; conditions: PANC-1, 240 h
In short: (§3)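 Broad cancer cell line panel (Eurofins Oncopanel, about 240 lines; mycoplasma negative, STR verified) grown in 2D culture and exposed to compound in a 10-day proliferation assay. The top concentration was 10 μM for the SMYD2 inhibitor series and 25 μM for the SMYD3 inhibitor. The proliferative IC50 is taken from concentration-response data, each value the mean of three biological replicates.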

RKO = assay: Antiproliferative activity against human RKO cells after 10 days; conditions: 240 h; in short: as §3
AN3-CA = assay: Antiproliferative activity against human AN3-CA cells after 10 days; conditions: 240 h; in short: as §1
KLE = assay: Antiproliferative activity against human KLE cells after 10 days; conditions: 240 h; in short: as §3
RD = assay: Antiproliferative activity against human RD cells after 10 days; conditions: 240 h; in short: as §3
Ramos = assay: Antiproliferative activity against human Ramos cells after 10 days; conditions: 240 h
SK-MEL-1 = assay: Antiproliferative activity against human SK-MEL-1 cells after 10 days; conditions: SK-MEL-1, 240 h
A204 = assay: Antiproliferative activity against human A204 cells after 10 days; conditions: A204, 240 h; in short: as §1
ACHN = assay: Antiproliferative activity against human ACHN cells after 10 days; conditions: 240 h; in short: as §1
CAKI-1 = assay: Antiproliferative activity against human CAKI-1 cells after 10 days; conditions: CAKI-1, 240 h; in short: as §1
CCF-STTG1 = assay: Antiproliferative activity against human CCF-STTG1 cells after 10 days; conditions: CCF-STTG1, 240 h
In short: (§4)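 Cell lines run in the Eurofins Oncopanel broad cancer panel, all mycoplasma-negative and STR-verified. Cells were exposed to a compound concentration series in a 10-day proliferation assay, and an anti-proliferative IC50 was derived. Values are the mean of three biological replicates.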

647-V = assay: Antiproliferative activity against human 647-V cells after 10 days; conditions: 240 h
In short: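 Tested in the Eurofins Oncopanel of about 240 cancer cell lines, all mycoplasma-negative and STR-verified. Cells were exposed to compound for 10 days in 2D culture, and a proliferative IC50 was derived from the concentration series. The highest concentration tested was 10 μM in the SMYD2 inhibitor screen and 25 μM in the SMYD3 inhibitor screen. Values are means of three biological replicates.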

SK-MES-1 = assay: Antiproliferative activity against human SK-MES-1 cells after 10 days; conditions: SK-MES-1, 240 h
MES-SA = assay: Antiproliferative activity against human MES-SA cells after 10 days; conditions: 240 h; in short: as §3
COR-L23 = assay: Antiproliferative activity against human COR-L23 cells after 10 days; conditions: COR-L23, 240 h; in short: as §2
SW837 = assay: Antiproliferative activity against human SW837 cells after 10 days; conditions: SW837, 240 h
CGTH-W-1 = assay: Antiproliferative activity against human CGTH-W-1 cells after 10 days; conditions: CGTH-W-1, 240 h; in short: as §1
SW982 = assay: Antiproliferative activity against human SW982 cells after 10 days; conditions: SW982, 240 h
BeWo = assay: Antiproliferative activity against human BeWo cells after 10 days; conditions: 240 h; in short: as §1
OE19 = assay: Antiproliferative activity against human OE19 cells after 10 days; conditions: OE19, 240 h; in short: as §3
SJRH30 = assay: Antiproliferative activity against human SJRH30 cells after 10 days; conditions: SJRH30, 240 h
HT-1080 = assay: Antiproliferative activity against human HT-1080 cells after 10 days; conditions: HT-1080, 240 h; in short: as §2
D283 Med = assay: Antiproliferative activity against human D283 Med cells after 10 days; conditions: 240 h; in short: as §2
U-266 = assay: Antiproliferative activity against human U266B1 cells after 10 days; conditions: U-266, 240 h
SW1783 = assay: Antiproliferative activity against human SW1783 cells after 10 days; conditions: SW1783, 240 h
Calu-6 = assay: Antiproliferative activity against human Calu-6 cells after 10 days; conditions: Calu-6, 240 h; in short: as §2
DLD-1 = assay: Antiproliferative activity against human DLD-1 cells after 10 days; conditions: DLD-1, 240 h; in short: as §2
DMS-53 = assay: Antiproliferative activity against human DMS-53 cells after 10 days; conditions: DMS-53, 240 h; in short: as §2
ES-2 = assay: Antiproliferative activity against human ES2 cells after 10 days; conditions: ES-2, 240 h; in short: as §2
SW 962 = assay: Antiproliferative activity against human SW 962 cells after 10 days; conditions: SW 962, 240 h
BXPC-3 = assay: Antiproliferative activity against human BXPC-3 cells after 10 days; conditions: BXPC-3, 240 h; in short: as §1
G-402 = assay: Antiproliferative activity against human G-402 cells after 10 days; conditions: G-402, 240 h; in short: as §2
NCI-H747 = assay: Antiproliferative activity against human NCI-H747 cells after 10 days; conditions: NCI-H747, 240 h; in short: as §3
BV-173 = assay: Antiproliferative activity against human BV-173 cells after 10 days; conditions: BV-173, 240 h; in short: as §1
JEG-3 = assay: Antiproliferative activity against human JEG-3 cells after 10 days; conditions: JEG-3, 240 h; in short: as §4
AU565 = assay: Antiproliferative activity against human AU565 cells after 10 days; conditions: AU565, 240 h; in short: as §1
SW 954 = assay: Antiproliferative activity against human SW 954 cells after 10 days; conditions: SW 954, 240 h
BFTC-905 = assay: Antiproliferative activity against human BFTC-905 cells after 10 days; conditions: BFTC-905, 240 h; in short: as §1
Daoy = assay: Antiproliferative activity against human Daoy cells after 10 days; conditions: 240 h; in short: as §2
DoTc2-4510 = assay: Antiproliferative activity against human DoTc2-4510 cells after 10 days; conditions: DoTc2-4510, 240 h; in short: as §2
NCI-H661 = assay: Antiproliferative activity against human NCI-H661 cells after 10 days; conditions: NCI-H661, 240 h; in short: as §3
T98G = assay: Antiproliferative activity against human T98G cells after 10 days; conditions: 240 h
RPMI-7951 = assay: Antiproliferative activity against human RPMI-7951 cells after 10 days; conditions: RPMI-7951, 240 h
SW1417 = assay: Antiproliferative activity against human SW1417 cells after 10 days; conditions: SW1417, 240 h

Measured: IC50

O=C(NC1CN(Cc2cnn(Cc3ccccc3)c2)C1)c1cn(C2CC2)nn1
> 10 µM: CAL-27 | Caov-3 cell line | PANC-1 | RKO | AN3-CA | KLE | RD | Ramos | SK-MEL-1 | A204 | ACHN | CAKI-1 | CCF-STTG1 | 647-V | SK-MES-1 | MES-SA | COR-L23 | SW837 | CGTH-W-1 | SW982 | BeWo | OE19 | SJRH30 | HT-1080 | D283 Med | U-266 | SW1783 | Calu-6 | DLD-1 | DMS-53 | ES-2 | SW 962 | BXPC-3 | G-402 | NCI-H747 | BV-173 | JEG-3 | AU565 | SW 954 | BFTC-905 | Daoy | DoTc2-4510 | NCI-H661 | T98G | RPMI-7951 | SW1417
